Measurements: ChEMBL document CHEMBL1123430, “Potential tumor- or organ-imaging agents. 26. Polyiodinated 2-substituted triacylglycerols as hepatographic agents” (J Med Chem, 1986)

Key:
Rattus norvegicus [1] = experiment: Polyacrylamide Gel Electrophoresis (PAGE) analysis of rat plasma 30 min after intravenous administration of radiolabeled compound (below albumin ); assay type: functional, organism-based
Method in brief: (§1)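 Gels were sectioned and counted in a γ counter. Radioactivity in each band (stacking gel, LDL, HDL, albumin, below albumin) is expressed as a percentage of the total radioactivity applied to the gel, ± SEM, n = 3-5.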

Rattus norvegicus [2] = experiment: Polyacrylamide Gel Electrophoresis (PAGE) analysis of rat plasma 30 min after intravenous administration of radiolabeled compound concentration of stacking gel; assay type: functional, organism-based; method in brief: as §1
Rattus norvegicus [3] = experiment: Distribution of radioactivity of radiolabeled compound in blood of female rats 30 minutes after intravenous administration; assay type: ADME, organism-based; settings: in vivo, 0.5 h
Rattus norvegicus [4] = experiment: Distribution of radioactivity of radiolabeled compound in liver of female rats 30 minutes after intravenous administration; assay type: ADME, organism-based; settings: in vivo, 0.5 h
Rattus norvegicus [5] = experiment: Distribution of radioactivity of radiolabeled compound in liver of female rats 5 minutes after intravenous administration at; assay type: ADME, organism-based; settings: in vivo
Rattus norvegicus [6] = experiment: Polyacrylamide Gel Electrophoresis (PAGE) analysis of rat plasma 30 min after intravenous administration of radiolabeled compound at concentration of high density; assay type: functional, organism-based; method in brief: as §1
Rattus norvegicus [7] = experiment: Distribution of radioactivity of radiolabeled compound in kidney of female rats 30 minutes after intravenous administration; assay type: ADME, organism-based; settings: in vivo, 0.5 h
Rattus norvegicus [8] = experiment: Distribution of radioactivity of radiolabeled compound in kidney of female rats 5 minutes after intravenous administration; assay type: ADME, organism-based; settings: in vivo
Rattus norvegicus [9] = experiment: Distribution of radioactivity of radiolabeled compound in lung of female rats 30 minutes after intravenous administration; assay type: ADME, organism-based; settings: in vivo, 0.5 h
Rattus norvegicus [10] = experiment: Polyacrylamide Gel Electrophoresis (PAGE) analysis of rat plasma 30 min after intravenous administration of radiolabeled compound in albumin; assay type: functional, organism-based; method in brief: as §1
Rattus norvegicus [11] = experiment: Polyacrylamide Gel Electrophoresis (PAGE) analysis of rat plasma 30 min after intravenous administration of radiolabeled in low-density lipoprotein; assay type: functional, organism-based; method in brief: as §1
Rattus norvegicus [12] = experiment: Distribution of radioactivity of radiolabeled compound in blood of female rats 5 minutes after intravenous administration; assay type: ADME, organism-based; settings: in vivo
Rattus norvegicus [13] = experiment: Polyacrylamide Gel Electrophoresis (PAGE) analysis of rat plasma 5 minutes after intravenous administration of radiolabeled compound in high density lipoprotein; assay type: functional, organism-based
Method in brief: (§2)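 ¹²⁵I-labeled compound, radioiodinated by exchange in a pivalic acid melt, solubilized in normal saline with Tween 20 and given iv to adult female Sprague–Dawley rats (200–250 g), 5–30 μCi/animal, 3–4 rats per time point. Plasma was run on polyacrylamide gels. Gels were sectioned and gamma counted. Radioactivity per band (stacking gel, LDL, HDL, albumin, below albumin) is given as % of total applied; mean ± SEM, n = 3-5.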

Rattus norvegicus [14] = experiment: Polyacrylamide Gel Electrophoresis (PAGE) analysis of rat plasma 5 minutes after intravenous administration of radiolabeled in low-density lipoprotein; assay type: functional, organism-based; method in brief: as §2
Rattus norvegicus [15] = experiment: Distribution of radioactivity of radiolabeled compound in lung of female rats 5 minutes after intravenous administration; assay type: ADME, organism-based; settings: in vivo
Rattus norvegicus [16] = experiment: Polyacrylamide Gel Electrophoresis (PAGE) analysis of rat plasma 5 minutes after intravenous administration of radiolabeled in stacking gel; assay type: functional, organism-based; method in brief: as §2
Rattus norvegicus [17] = experiment: Polyacrylamide Gel Electrophoresis (PAGE) analysis of rat plasma 5 minutes after intravenous administration of radiolabeled compound (below albumin ); assay type: functional, organism-based; method in brief: as §2
Rattus norvegicus [18] = experiment: Polyacrylamide Gel Electrophoresis (PAGE) analysis of rat plasma 5 min after intravenous administration of radiolabeled compound in albumin; assay type: functional, organism-based; method in brief: as §1
Rattus norvegicus [19] = experiment: Distribution of radioactivity of radiolabeled compound in heart of female rats 30 minutes after intravenous administration; assay type: ADME, organism-based; settings: in vivo, 0.5 h
Rattus norvegicus [20] = experiment: Distribution of radioactivity of radiolabeled compound in heart of female rats 5 minutes after intravenous administration; assay type: ADME, organism-based; settings: in vivo
Rattus norvegicus [21] = experiment: Percentage […]/CH3OH extract of the radiolabeled compound in rat plasma 5 minutes after iv administration; assay type: functional
Method in brief: (§3)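 Liver and plasma were taken at 5 or 30 min. Plasma was extracted by a modified Folch procedure, and liver was homogenized and extracted. Extracts were run on TLC in hexane/ethyl acetate (5:2) for esters or THF/hexane (1:1) for acids, with unlabeled compound as reference. Plates were cut into 1-cm strips and counted. Values are percent ± SEM, n = 3-5.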

Rattus norvegicus [22] = experiment: Percentage parent compound in rat liver 5 minutes after iv administration of the radiolabeled compound by thin-layer chromatography; assay type: functional; method in brief: as §3
Rattus norvegicus [23] = experiment: Percentage parent compound in rat plasma 30 minutes after iv administration of the radiolabeled compound by thin-layer chromatography; assay type: functional; method in brief: as §3
Rattus norvegicus [24] = experiment: Polyacrylamide Gel Electrophoresis (PAGE) analysis of rat plasma 30 min after intravenous administration of radiolabeled compound inlow density lipoprotein; assay type: functional, organism-based; method in brief: as §1
Rattus norvegicus [25] = experiment: Percentage […]/CH3OH extract of the radiolabeled compound in rat liver 30 minutes after iv administration; assay type: functional; method in brief: as §3
Rattus norvegicus [26] = experiment: Distribution of radioactivity of radiolabeled compound in lung of female rats 5 minutes after intravenous administration at; assay type: ADME, organism-based; settings: in vivo
Rattus norvegicus [27] = experiment: Polyacrylamide Gel Electrophoresis (PAGE) analysis of rat plasma 5 minutes after intravenous administration of radiolabeled compound at in high density lipoprotein; assay type: functional, organism-based; method in brief: as §2
Rattus norvegicus [28] = experiment: Polyacrylamide Gel Electrophoresis (PAGE) analysis of rat plasma 30 minutes after intravenous administration of radiolabeled in stacking gel; assay type: functional, organism-based; method in brief: as §1
Rattus norvegicus [29] = experiment: Percentage […]/CH3OH extract of the radiolabeled compound in rat liver 5 minutes after iv administration; assay type: functional; method in brief: as §3
Rattus norvegicus [30] = experiment: Polyacrylamide Gel Electrophoresis (PAGE) analysis of rat plasma 5 min after intravenous administration of radiolabeled compound concentration of albumin; assay type: functional, organism-based; method in brief: as §1
Rattus norvegicus [31] = experiment: Distribution of radioactivity of radiolabeled compound in liver of female rats 5 minutes after intravenous administration; assay type: ADME, organism-based; settings: in vivo
Rattus norvegicus [32] = experiment: Polyacrylamide Gel Electrophoresis (PAGE) analysis of rat plasma 5 minutes after intravenous administration of radiolabeled compound in stacking gel; assay type: functional, organism-based; method in brief: as §2
Rattus norvegicus [33] = experiment: Percentage parent compound in rat liver 30 minutes after iv administration of the radiolabeled compound by thin-layer chromatography; assay type: functional; method in brief: as §3
Rattus norvegicus [34] = experiment: Polyacrylamide Gel Electrophoresis (PAGE) analysis of rat plasma 30 min after intravenous administration of radiolabeled compound ( below albumin); assay type: functional, organism-based; method in brief: as §1
Rattus norvegicus [35] = experiment: Percentage […]/CH3OH extract of the radiolabeled compound in rat plasma 30 minutes after iv administration; assay type: functional; method in brief: as §3
Rattus norvegicus [36] = experiment: Polyacrylamide Gel Electrophoresis (PAGE) analysis of rat plasma 30 min after intravenous administration of radiolabeled compound at in high density; assay type: functional, organism-based; method in brief: as §1
Rattus norvegicus [37] = experiment: Polyacrylamide Gel Electrophoresis (PAGE) analysis of rat plasma 5 minutes after intravenous administration of radiolabeled compound in low-density lipoprotein; assay type: functional, organism-based; method in brief: as §2
Rattus norvegicus [38] = experiment: Percentage parent compound in rat plasma 5 minutes after iv administration of the radiolabeled compound by thin-layer chromatography; assay type: functional; method in brief: as §3
Rattus norvegicus [39] = experiment: Polyacrylamide Gel Electrophoresis (PAGE) analysis of rat plasma after intravenous administration of radiolabeled compound concentration of below albumin […]; assay type: functional, organism-based; method in brief: as §2
Rattus norvegicus [40] = experiment: Percentage […]/CH3OH extract of the radiolabeled compound in rat plasma 5 minutes after iv administration (+/-SEM); assay type: functional; method in brief: as §3
Rattus norvegicus [41] = experiment: Polyacrylamide Gel Electrophoresis (PAGE) analysis of rat plasma 30 minutes after intravenous administration of radiolabeled compound in high density lipoprotein; assay type: functional, organism-based; method in brief: as §1
Rattus norvegicus [42] = experiment: Percentage […]/CH3OH extract of the radiolabeled compound in rat liver 30 minutes after iv administration (+/-SEM); assay type: functional; method in brief: as §3
Rattus norvegicus [43] = experiment: Polyacrylamide Gel Electrophoresis (PAGE) analysis of rat plasma 30 minutes after intravenous administration of radiolabeled compound (below albumin); assay type: functional, organism-based; method in brief: as §1
Rattus norvegicus [44] = experiment: Percentage […]/CH3OH extract of the radiolabeled compound in rat liver 5 minutes after iv administration (+/-SEM); assay type: functional; method in brief: as §3
Rattus norvegicus [45] = experiment: Polyacrylamide Gel Electrophoresis (PAGE) analysis of rat plasma 30 minutes after intravenous administration of radiolabeled compound in low-density lipoprotein; assay type: functional, organism-based; method in brief: as §1
Rattus norvegicus [46] = experiment: Polyacrylamide Gel Electrophoresis (PAGE) analysis of rat plasma 30 minutes after intravenous administration of radiolabeled compound in albumin; assay type: functional, organism-based; method in brief: as §1
Rattus norvegicus [47] = experiment: Polyacrylamide Gel Electrophoresis (PAGE) analysis of rat plasma 5 minutes after intravenous administration of radiolabeled compound (below albumin); assay type: functional, organism-based; method in brief: as §2
Rattus norvegicus [48] = experiment: Percentage […]/CH3OH extract of the radiolabeled compound in rat plasma 30 minutes after iv administration (+/-SEM); assay type: functional; method in brief: as §3
Rattus norvegicus [49] = experiment: Polyacrylamide Gel Electrophoresis (PAGE) analysis of rat plasma 30 minutes after intravenous administration of radiolabeled compound in stacking gel; assay type: functional, organism-based; method in brief: as §1

Row | Dose (Rattus norvegicus [3]) [%] | Dose (Rattus norvegicus [4]) [%] | Dose (Rattus norvegicus [7]) [%] | Dose (Rattus norvegicus [8]) [%] | Dose (Rattus norvegicus [9]) [%] | Dose (Rattus norvegicus [12]) [%] | Dose (Rattus norvegicus [15]) [%] | Dose (Rattus norvegicus [19]) [%] | Dose (Rattus norvegicus [20]) [%] | Dose (Rattus norvegicus [31]) [%] | SMILES | Concentration (Rattus norvegicus [10]) | Concentration (Rattus norvegicus [13]) | Concentration (Rattus norvegicus [17]) | Concentration (Rattus norvegicus [18]) | Activity (Rattus norvegicus [22]) [%] | Activity (Rattus norvegicus [23]) [%] | Concentration (Rattus norvegicus [32]) [%] | Activity (Rattus norvegicus [33]) [%] | Concentration (Rattus norvegicus [37]) [%] | Activity (Rattus norvegicus [38]) [%] | other results
1 | 1.06 | 3.63 | 1.46 | 0.77 | 0.66 | 1.21 | 0.95 | 0.73 | 1.15 |  | Nc1c(I)cc(I)c(CCCCCCCCCCCC(=O)O)c1I | 54.4 | 8 | 4.8 | 84.6 |  |  |  |  |  |  | Concentration (Rattus norvegicus [1]): 26.3; Concentration (Rattus norvegicus [2]): 11.2; Dose (Rattus norvegicus [5]): 6.96%; Concentration (Rattus norvegicus [6]): 5.6; Concentration (Rattus norvegicus [11]): 3.8; Concentration (Rattus norvegicus [14]): 1; Concentration (Rattus norvegicus [16]): 1.5%
2 | 1.12 | 5.22 | 1.21 | 0.59 | 1.84 | 2.5 |  | 0.7 | 0.73 | 6.62 | CCCCCCCCCCCCCCCC(=O)OCC(COC(=O)CCCCCCCCCCCCCCC)OC(=O)CCCCCCCCCCCc1c(I)cc(I)c(N)c1I | 48.9 |  | 3 |  | 46.4 | 34 | 6.9 | 42.9 | 26 | 43.2 | Activity (Rattus norvegicus [21]): 81.8%; Concentration (Rattus norvegicus [24]): 9.7; Activity (Rattus norvegicus [25]): 61.2%; Dose (Rattus norvegicus [26]): 1.73%; Concentration (Rattus norvegicus [27]): 33.3%; Concentration (Rattus norvegicus [28]): 13.2; Activity (Rattus norvegicus [29]): 40.9%; Concentration (Rattus norvegicus [30]): 30.8; Concentration (Rattus norvegicus [34]): 12.5; Activity (Rattus norvegicus [35]): 54.8%; Concentration (Rattus norvegicus [36]): 15.6%
3 | 3.23 | 1.22 | 1.65 | 1.18 | 0.93 | 5.99 | 1.2 | 2.43 | 1.34 | 1.74 | CCCCCCCCCCCCCCCC(=O)OCC(COC(=O)CCCCCCCCCCCCCCC)OC(=O)CCc1c(I)cc(I)c(N)c1I |  | 57.1 |  | 14.6 | 72.5 | 86.1 | 4.6 | 47.7 | 20.2 | 75.5 | Concentration (Rattus norvegicus [39]): 69.4 [middle of 4 runs]; Activity (Rattus norvegicus [40]): 79.1%; Concentration (Rattus norvegicus [41]): 48.9%; Activity (Rattus norvegicus [42]): 52.1%; Concentration (Rattus norvegicus [43]): 4.4; Activity (Rattus norvegicus [44]): 68.4%; Concentration (Rattus norvegicus [45]): 15.7%; Concentration (Rattus norvegicus [46]): 27; Concentration (Rattus norvegicus [47]): 2.4; Activity (Rattus norvegicus [48]): 69.4%; Concentration (Rattus norvegicus [49]): 4%
